Source: the EternaBench riboswitch data

Test system: MS2 coat protein
Assay: apparent Kd, MS2 coat protein; higher = weaker binding; RNA-MaP array; FMN 200 µM where present
Outline: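 The apparent Kd comes from binding curves fitted cluster by cluster, filtered, and summarised as a median. Those curves followed SNAP-549-labelled MS2 coat protein from 0.7 or 1.5 nM, doubling to 3 µM, on Illumina sequencing-chip clusters where stalled E. coli RNA polymerase had transcribed the designs, without and then with constant ligand. The buffer was 100 mM Tris-HCl pH 7.5, 80 mM KCl, 4 mM MgCl2, BSA, DTT, yeast tRNA and Tween-20, and green signal was normalised to red-channel RNA signal and control-cluster median Fmax.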

[1] = designed as: ON switch for flavin mononucleotide, no ligand
[2] = ligand present: flavin mononucleotide, designed as: ON switch for flavin mononucleotide
[3] = designed as: OFF switch for flavin mononucleotide, no ligand
[4] = ligand present: flavin mononucleotide, designed as: OFF switch for flavin mononucleotide

Sequence	apparent Kd [1]	apparent Kd [2]	apparent Kd [3]	apparent Kd [4]
AUACCUUAUGAGAAGGCGGUCAUGAAACAUGAUCGAGGAUAUCAUGUAAACAUGAGGAUCACCCAUGUAUGGGUAUUAUGGUAC	38.2 nM	10.2 nM	–	–
AUACUCAUGUAAGGAUAUGCAGCCGAAACGGCUGCAGAAGGUACUAAAAUACAUGAGGAUCACCCAUGUCUUUUUAAUUUAGAC	258 nM	255 nM	–	–
AUACUCAUGUAAGGAUAUGCAGCCGAAACGGCUGCAGAAGGUACUAUAAUACAUGAGGAUCACCCAUGUCAAAAUAAAAUAGUC	63.5 nM	22.9 nM	–	–
AUAGCAUACCGAGGAUAUUCAUAUAAUAAAUAAACAUGAGGAUCACCCAUGUGGCGAAAGCCUAGGGAGAAGGCGGAAUGCUAU	204 nM	24.1 nM	–	–
AUAUCAUACCAAGGAUAUUUAGGAUUUGUGUAGACAUGAGGAUCACCCAUGUGGCGUUAGUCACGGGAGAAGGUGGUAUGAUAU	622 nM	105 nM	–	–
AUAUCCUAGAUAGGAUAUACUGAGGUUGAAUGGGUAGAAGGAUCGUUAGGGAAGACUACAUGAGGAUCACCCAUGUUGUGUAUU	218 nM	182 nM	–	–
AUAUCCUAGAUAGGAUAUACUGAGGUUGAAUGGGUAGAAGGAUCGUUAGGGUAGACUACAUGAGGAUCACCCAUGUUGUUUAUU	43.1 nM	40.1 nM	–	–
AUAUCUCUGUAAGGAUAUAGAUGGUAUACGCCUCCGACAUGAGGAUCACCCAUGUUAUAUUUUGUCUAGAAGGUACAGUGUCGG	656 nM	292 nM	–	–
AUAUGAUAGAUAGGAUAUACAUUGGAUUUAUAAGUAGAAGGAUCAAGUGGGAAUUAUACAUGAGGAUCACCCAUGUUUUUGGAU	63.9 nM	43.9 nM	–	–
AUAUGAUAGAUAGGAUAUACUGAGGUUGAAUGGGUAGAAGGAUCGAUAGGGAAGAAUACAUGAGGAUCACCCAUGUUGUGGAUU	76.9 nM	57.8 nM	–	–
AUAUUAAUAGUAAGGAUAUGCGUGUAUGUAGUUAUGCAGAAGGUACAUGAGGAUCACCCAUGUAUUAAUGUGUA	–	–	14.2 nM	15.4 nM
AUAUUUAUUUAGAAGGACAUGAGGAUCACCCAUGUCGCUGGGCCCGGGAAACCGGGCCCGGCCAUGUAGGAUAUAGAUAGAUAU	–	–	8.53 nM	9.17 nM
AUCAAUCAUGUAGGAUAUGCGUGGCGAAGCUAUGCAGAAGGACAUGAGGAUCACCCAUGUCUUUCUGUCUGCGUACGGACAGGA	–	–	19.4 nM	72.9 nM
AUCAGCUCCUCAGGAUAUACGUCACUGCGUCAGCAGUGUGGUAAGAUCACAUGAGGAUCACCCAUGUAGAAGGGACGAGCUGAU	–	–	31.8 nM	140 nM
AUCAGCUCGGCAGGAUAUACGUCACUGCGUCAGCAGUGUGGUAAGAUCACAUGAGGAUCACCCAUGUAGAAGGGACGAGCUGAU	–	–	11.4 nM	74.5 nM
AUCAGCUCGUCAGGAUAUACAUCACUGCGUCAGCAGUGUGGUAAGAUCACAUGAGGAUCACCCAUGUAGAAGGGACGAGCUGAU	–	–	13.9 nM	252 nM
AUCAGCUCGUCAGGAUAUACAUGAUAGAUCGAUUAAUUAAUUAAUUUAACAUGAGGAUCACCCAUGUAGAAGGGACGAGCUGAU	–	–	68.5 nM	67.4 nM
AUCAGCUCGUCAGGAUAUACGUCACUGCGUCAGCAGUGUGGGAAGAUCACAUGAGGAUCACCCAUGUAGAAGGGACGAGCUGAU	–	–	635 nM	20.4 nM
AUCAGCUCGUCAGGAUAUACGUCACUGCGUCAGCAGUGUGGUAAAAUCACAUGAGGAUCACCCAUGUAGAAGGGACGAGCUGAU	–	–	6.18 nM	14.4 nM
AUCAGCUCGUCAGGAUAUACGUCACUGCGUCAGCAGUGUGGUAAGAUCACAUGAGGAUCACCCAUGUAGAAGGGACGAGCUGGU	–	–	14.4 nM	239 nM
AUCAGCUCGUCAGGAUAUACGUGACUGCGUCAGCAGUGUGGUAAGAUCACAUGAGGAUCACCCAUGUAGAAGGGACGAGCUGAU	–	–	53.2 nM	580 nM
AUCAGCUCGUCAGGAUAUGCGUCACUGCGUCAGCAGUGUGGUAAGAUCACAUGAGGAUCACCCAUGUAGAAGGGACGAGCUGAU	–	–	9.59 nM	88.2 nM
AUCAGCUUGACAGGAUAUACAUGUCAGCGAAAGCUGACAAUCUUAAUAACAUGAGGAUCACCCAUGUAGAAGGGUCGAGCUGAU	–	–	18.1 nM	32.4 nM
AUCAGGUCGUCAGGAUAUACGUCACUGCGUCAGCAGUGUGGUAAGAUCACAUGAGGAUCACCCAUGUAGAAGGGACGAGCUGAU	–	–	13.2 nM	311 nM
AUCAGUUCGUCAGGAUAUACGUCACUGCGUCAGCAGUGUGGUAAGAUCACAUGAGGAUCACCCAUGUAGAAGGGACGAGCUGAU	–	–	14 nM	214 nM
AUCAUGUAAGGAUAUCUUAUAUGGAUCGAAAGAUCAAGUUAAGAGAAGGUACAUGAGGAUCACCCAUGUAUAAC	–	–	21.2 nM	27.2 nM
AUCAUGUCAGGAUAUCUGAUAUGGAUCUUCGGAUCAAGUUCAGAGAAGGGACAUGAGGAUCACCCAUGUCGAAC	–	–	25 nM	42.4 nM
AUCAUGUCAGGAUAUGUGACAUGGAUCUUCGGAUCAAGAUCACAGAAGGGACAUGAGGAUCACCCAUGUCGAUC	–	–	98.8 nM	53.4 nM

Sequence	apparent Kd [1]	apparent Kd [2]	apparent Kd [3]	apparent Kd [4]
AUCCCGCGAGGAUAUACAUGAGGAUCACCCAUGUAGGUUCUGGAUGGGCGAAAUUUGUGUAGAAGGCGCACCAA	–	–	33.4 nM	26.1 nM
AUCCGACAUGAGGAUCACCCAUGUCAGGAUAUGGACUGACAUCGAAAGGAUGGCAGAACCAGAAGGGACUGGGC	–	–	29.9 nM	56.2 nM
AUCCGGAGGGAGAAGGGCUAGGAGGUCCAGCUUAUGUGUGUUGCAACAUGAGGAUCACCCAUGUAGCAGGAUAUCCCUUGUAUA	–	–	51.2 nM	214 nM
AUCGAGUAAGGAUAUACAUGAGGAUCACCCAUGUCCGUGAGGUAAGUUUGUGUCCGGCGUAGAAGGUACUGCAU	–	–	52.1 nM	121 nM
AUCGGUCCGUAGAAGGGUGACAUGAGGAUCACCCAUGUGCCGUGUGCGUUUAUGCCUCCACGGCCACAGGAUAUACGGAGUUGA	28.2 nM	19.1 nM	–	–
AUCUAAGAAUUAAUUGUGACUGACAGAAGGCAAUAGAAUGAGACCGACAUGAGGAUCACCCAUGUUGAGGAUAUGUCUUGCUAC	–	–	6.53 nM	6.74 nM
AUCUCCUCUGUCAGGAUAUAUAAACUGUUGCAGUGGUAGAAGGGACAUGAGGAUCACCCAUGUAAUAUAAAUAA	–	–	25.6 nM	71.5 nM
AUCUCGUCAGGAUAUUGGAUUUGGAUUGAAAGGUUUAGGUUUAAGAAGGGACAUGAGGAUCACCCAUGUCUGGU	–	–	21.8 nM	21.5 nM
AUCUUGAGAGGAUAUACAUGAGGAUCACCCAUGUUGCUAACACCAUGCGGUCAUUUGCGUAGAAGGCUCAUCCG	–	–	26.2 nM	104 nM
AUCUUUGACUUUACUAGAAUAGGGCAGGAUAUACAUGAGGAUCACCCAUGUUAAGCACGUAAGAGGUAGAAGGGCCCUUGUCAU	–	–	16.1 nM	13.6 nM
AUGAAAUACUAGCACGGCGCGGCACAGGAUAUGCCUCAACAUGAGGAUCACCCAUGUCACUGUAGGUAGAAGGGUGUUAGCGAA	18.4 nM	5.52 nM	–	–
AUGACCUCAGUCAGGAUAUCGGCGCGGUGACGACUCGAGAAGGGACAUGAGGAUCACCCAUGUCUCGAUUAUAG	–	–	15.4 nM	22.2 nM
AUGAGAAUUGUUAGGAUAUCCGUAAGUAAGUACUGGGAGAAGGGACAUGAGGAUCACCCAUGUGAUAGCCGACU	–	–	102 nM	80.6 nM
AUGAGAGCAGGAUAUGCAGGUGUGCCGGAAGAAAGAAGAAGACAUGAGGAUCACCCAUGUAGAAGGGCUAGCCC	–	–	19.1 nM	15.6 nM
AUGAGGUCAGGAUAUGCAUGGCGGGACUUGCGUCGUGGCGUGCAGAAGGGACAUGAGGAUCACCCAUGUGGAGG	–	–	177 nM	249 nM
AUGAGGUCAGGAUAUGCAUGGCGGGACUUGCGUCGUGGCGUGGAGAAGGGACAUGAGGAUCACCCAUGUGGAGC	–	–	56.6 nM	64.7 nM
AUGCCUUAUGUAGGAUAUGCAUAGCGUUGCUAUGCAGAAGGACAUGAGGAUCACCCAUGUAUGUUAUCAUUACAUAUCUGGCAU	–	–	27.6 nM	271 nM
AUGCUAUACGAAGGAUAUGGUUACAUGAGGAUCACCCAUGUUAUUCUUGUUUUCUUGUUUAUGUUCCAGAAGGUCGUAUAGCUA	–	–	47.3 nM	38.2 nM
AUGCUUCACACAGGAUAUACAUGAGGAUCACCCAUGUGUCCACCGUAGCUGACACGAGCUACGCGGUAGAAGGGUGUGAAGCAU	–	–	18 nM	33.3 nM
AUGCUUUAUGUAGGAUAUUCAAACAAAGAGAAUGGAGAAGGACAUGAGGAUCACCCAUGUAGAAUGAUGUUAGAUAUCAUAUAU	–	–	16.3 nM	14.4 nM
AUGGACAGCAUAGACACAUAGUAACGAGAAGGUACACAUGAGGAUCACCCAUGUACAGUCAGAAGUAAGGAUAUUGAAUGGUAG	36.4 nM	27.4 nM	–	–
AUGGACGUCGUAGGAUAUGUAGGAUUCUCGUACAUGAGGAUCACCCAUGUUGACGUCGAGGUCGGACAGAAGGGCGGUGUCUAU	20.9 nM	8.65 nM	–	–
AUGGAUAUCACAGGAUAUGAUAUGGAUACCAUAUCAGAAGGGUGAUCCAUCCUAUGUAAAUACAUGAGGAUCACCCAUGUGUCC	15.1 nM	31.6 nM	–	–
AUGGAUAUCACAGGAUAUGCUAAGGAUACCUUAGCAGAAGGGUGAUCCAUCCUAUGGCUGUACAUGAGGAUCACCCAUGUGUCA	331 nM	41.4 nM	–	–
AUGGAUAUCACAGGAUAUGCUAUGGAUACCAUAGCAGAAGGGUGAUCCAUCCUAUGUAAAUACAUGAGGAUCACCCAUGUGUCC	50 nM	35.7 nM	–	–
AUGGGACAUGAGGAUCACCCAUGUUAGGAUAUCUCCUUAGUAACGAUCAGGCUAUAGGAGAGAAGGAACGGUCC	–	–	258 nM	272 nM
AUGGGUUAAGGAGGAUAUAGAGGGAGGAGUAGACAUGAGGAUCACCCAUGUAUUUAAUUAGUUUACUAGAAGGCUUGUGAUUGU	56 nM	75.7 nM	–	–
